Assay results published in ChEMBL document CHEMBL2375304, “Synthesis and anticancer activity of novel 2-pyridyl hexahyrocyclooctathieno[2,3-d]pyrimidine derivatives” (2013).

Experiments:
Type in all cases: functional
MOLT-4 = experiment: Growth inhibition of human MOLT4 cells at 10^-5 M after 48 hrs by Sulforhodamine B assay relative to control; details: MOLT-4, 48 h, read-out: GI
Procedure, shortened: (§1)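 Single-dose primary screen at 10⁻⁵ M across 49 lines. Cells were plated 24 h beforehand, with a TCA-fixed time-zero plate, then exposed 48 h at 37 °C, 5% CO2. Cells were fixed with cold TCA, stained with SRB and read at 515 nm. Percent growth was calculated against time-zero and untreated-control absorbances.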

OVCAR-4 = experiment: Growth inhibition of human OVCAR4 cells at 10^-5 M after 48 hrs by Sulforhodamine B assay relative to control; details: OVCAR-4, 48 h, read-out: GI; procedure, shortened: as §1
SK-MEL-28 = experiment: Growth inhibition of human SK-MEL-28 cells at 10^-5 M after 48 hrs by Sulforhodamine B assay relative to control; details: SK-MEL-28, 48 h, read-out: GI; procedure, shortened: as §1
KM12 = experiment: Growth inhibition of human KM12 cells at 10^-5 M after 48 hrs by Sulforhodamine B assay relative to control; details: KM12, 48 h, read-out: GI
Procedure, shortened: (§2)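 Single-dose screen at 10⁻⁵ M. Cells are preincubated 24 h at 37 °C in 5% CO2, then exposed to the compound, diluted from a DMSO stock into medium with gentamicin, for 48 h. Adherent cells are fixed with cold TCA (final 10%) and suspension cells with TCA (final 16%). Cells are stained with 0.4% SRB in 1% acetic acid and bound dye is read at 515 nm. Percent growth inhibition is taken against control wells and time-zero plates.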

K562 [1] = experiment: Growth inhibition of human K562 cells at 10^-5 M after 48 hrs by Sulforhodamine B assay relative to control; details: K562, 48 h, read-out: GI; procedure, shortened: as §2
786-0 = experiment: Growth inhibition of human 786-0 cells at 10^-5 M after 48 hrs by Sulforhodamine B assay relative to control; details: 786-0, 48 h, read-out: GI; procedure, shortened: as §2
PC-3 = experiment: Growth inhibition of human PC3 cells at 10^-5 M after 48 hrs by Sulforhodamine B assay relative to control; details: PC-3, 48 h, read-out: GI; procedure, shortened: as §1
Hs-578T [2] = experiment: Growth inhibition of human Hs578T cells at 10^-5 M after 48 hrs by Sulforhodamine B assay relative to control; details: read-out: GI; procedure, shortened: as §2
SNB-75 = experiment: Growth inhibition of human SNB75 cells at 10^-5 M after 48 hrs by Sulforhodamine B assay relative to control; details: SNB-75, 48 h, read-out: GI; procedure, shortened: as §1
COLO 205 = experiment: Growth inhibition of human COLO205 cells at 10^-5 M after 48 hrs by Sulforhodamine B assay relative to control; details: COLO 205, 48 h, read-out: GI; procedure, shortened: as §2
BT-549 [3] = experiment: Growth inhibition of human BT549 cells at 10^-5 M after 48 hrs by Sulforhodamine B assay relative to control; details: BT-549, 48 h, read-out: GI; procedure, shortened: as §2
UACC-62 = experiment: Growth inhibition of human UACC62 cells at 10^-5 M after 48 hrs by Sulforhodamine B assay relative to control; details: UACC-62, 48 h, read-out: GI
Procedure, shortened: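 Single-dose stage: compound tested at 10⁻⁵ M in the 49-cell-line panel. Cells grew 24 h at 37 °C, 5% CO₂ before drug addition. Drug stock was in DMSO at 400-fold, diluted in medium with gentamicin. After 48 h exposure, adherent cells were fixed with cold TCA (10% final) and stained with 0.4% SRB in 1% acetic acid. Dye was solubilized in 10 mM Tris, read at 515 nm. Growth percentage was taken relative to untreated control and time-zero plates.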

NCI-H322M = experiment: Growth inhibition of human NCI-H322M cells at 10^-5 M after 48 hrs by Sulforhodamine B assay relative to control; details: read-out: GI; procedure, shortened: as §1
[4] = Growth inhibition of human HCC2998 cells at 10^-5 M after 48 hrs by Sulforhodamine B assay relative to control; details: HCC 2998, 48 h, read-out: GI; procedure, shortened: as §2
HOP-62 = experiment: Growth inhibition of human HOP62 cells at 10^-5 M after 48 hrs by Sulforhodamine B assay relative to control; details: HOP-62, 48 h, read-out: GI; procedure, shortened: as §2
SF-295 = experiment: Growth inhibition of human SF295 cells at 10^-5 M after 48 hrs by Sulforhodamine B assay relative to control; details: SF-295, 48 h, read-out: GI; procedure, shortened: as §1
Hs-578T [5] = experiment: Growth inhibition of human Hs578T cells after 48 hrs by Sulforhodamine B assay
Procedure, shortened: (§3)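 Five-concentration SRB assay using 10-fold or ½-log serial dilutions from a DMSO stock. Exposure is 48 h at 37 °C in 5% CO2 after 24 h preincubation. TCA fixation is followed by SRB staining and a reading at 515 nm. Percentage growth is computed from time-zero, control and treated absorbances. GI50 is the concentration where [(Ti−Tz)/(C−Tz)]×100 = 50, read from the plot against log concentration.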

CCRF-CEM = experiment: Growth inhibition of human CCRF-CEM cells after 48 hrs by Sulforhodamine B assay; procedure, shortened: as §3
LOX IMVI = experiment: Growth inhibition of human LOXIMVI cells after 48 hrs by Sulforhodamine B assay; procedure, shortened: as §3
SF-268 = experiment: Growth inhibition of human SF268 cells after 48 hrs by Sulforhodamine B assay; details: SF-268, 48 h
Procedure, shortened: (§4)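 Cells were preincubated 24 h at 37 °C, 5% CO2, and a time-zero plate was TCA-fixed. Five concentrations were made by serial dilution from a DMSO stock (400-fold the top concentration) and incubated 48 h. Adherent cells were fixed with 10% final TCA and suspension cells with 16%. Plates were stained with 0.4% SRB and read at 515 nm. GI50 is the concentration giving 50% reduction in net protein increase versus control.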

HCT-15 = experiment: Growth inhibition of human HCT15 cells after 48 hrs by Sulforhodamine B assay; details: HCT-15, 48 h; procedure, shortened: as §3
BT-549 [6] = experiment: Growth inhibition of human BT549 cells after 48 hrs by Sulforhodamine B assay; details: BT-549, 48 h; procedure, shortened: as §3
IGROV-1 = experiment: Growth inhibition of human IGROV1 cells after 48 hrs by Sulforhodamine B assay; details: IGROV-1, 48 h; procedure, shortened: as §3
A549 = experiment: Growth inhibition of human A549/ATCC cells after 48 hrs by Sulforhodamine B assay; details: A549, 48 h; procedure, shortened: as §3
MCF7 = experiment: Growth inhibition of human MCF7 cells after 48 hrs by Sulforhodamine B assay; details: MCF7, 48 h; procedure, shortened: as §3
NCI-H460 = experiment: Growth inhibition of human NCI-H460 cells after 48 hrs by Sulforhodamine B assay; details: NCI-H460, 48 h; procedure, shortened: as §4
MDA-MB-231 = experiment: Growth inhibition of human MDA-MB-231 cells after 48 hrs by Sulforhodamine B assay; details: MDA-MB-231, 48 h; procedure, shortened: as §3
MDA-MB-435 = experiment: Growth inhibition of human MDA-MB-435 cells after 48 hrs by Sulforhodamine B assay; details: MDA-MB-435, 48 h; procedure, shortened: as §3
K562 [7] = experiment: Growth inhibition of human K562 cells after 48 hrs by Sulforhodamine B assay; details: K562, 48 h; procedure, shortened: as §3
HT-29 = experiment: Growth inhibition of human HT-29 cells after 48 hrs by Sulforhodamine B assay; details: HT-29, 48 h; procedure, shortened: as §3

| SMILES | inhibition of growth at 10 µM (MOLT-4) [%] | inhibition of growth at 10 µM (OVCAR-4) [%] | inhibition of growth at 10 µM (SK-MEL-28) [%] | inhibition of growth at 10 µM (KM12) [%] | inhibition of growth at 10 µM (K562 [1]) [%] | inhibition of growth at 10 µM (786-0) [%] | GI50 (Hs-578T [5]) [µM] | GI50 (CCRF-CEM) [µM] | GI50 (LOX IMVI) [µM] | GI50 (SF-268) [µM] | GI50 (HCT-15) [µM] | GI50 (BT-549 [6]) [µM] | GI50 (IGROV-1) [µM] | GI50 (A549) [µM] | GI50 (MCF7) [µM] | GI50 (NCI-H460) [µM] | GI50 (MDA-MB-231) [µM] | GI50 (MDA-MB-435) [µM] | GI50 (K562 [7]) [µM] | GI50 (HT-29) [µM] | also measured |
| --- | --- | --- | --- | --- | --- | --- | --- | --- | --- | --- | --- | --- | --- | --- | --- | --- | --- | --- | --- | --- | --- |
| Clc1nc(-c2ccncc2)nc2sc3c(c12)CCCCCC3 | 15.6 | 14.8 | -4.12 | 0.47 | 13.6 | 0.46 |  |  |  |  |  |  |  |  |  |  |  |  |  |  | inhibition of growth at 10 µM (PC-3): 0.63%; inhibition of growth at 10 µM (Hs-578T [2]): 6.64%; inhibition of growth at 10 µM (SNB-75): 9.59%; inhibition of growth at 10 µM (COLO 205): -16.6%; inhibition of growth at 10 µM (BT-549 [3]): -2.76%; inhibition of growth at 10 µM (UACC-62): 6.14%; inhibition of growth at 10 µM (NCI-H322M): 3.46%; inhibition of growth at 10 µM [4]: -12.3%; inhibition of growth at 10 µM (HOP-62): -9.05% |
| Clc1nc(-c2ccccn2)nc2sc3c(c12)CCCCCC3 | 32.3 | 14.3 | 10.7 | 8.45 | 20.2 | 1.61 |  |  |  |  |  |  |  |  |  |  |  |  |  |  | inhibition of growth at 10 µM (PC-3): 7.81%; inhibition of growth at 10 µM (Hs-578T [2]): 8.7%; inhibition of growth at 10 µM (SNB-75): 15%; inhibition of growth at 10 µM (COLO 205): -14.6%; inhibition of growth at 10 µM (BT-549 [3]): 14.9%; inhibition of growth at 10 µM (UACC-62): 4.04%; inhibition of growth at 10 µM (NCI-H322M): 15.5%; inhibition of growth at 10 µM [4]: 36.6%; inhibition of growth at 10 µM (HOP-62): 13.4% |
| NNc1nc(-c2ccncc2)nc2sc3c(c12)CCCCCC3 | 9.09 | 18.7 | 4.94 | -0.57 | 24.7 | 18.1 |  |  |  |  |  |  |  |  |  |  |  |  |  |  | inhibition of growth at 10 µM (PC-3): 7.42%; inhibition of growth at 10 µM (SF-295): 6.22%; inhibition of growth at 10 µM (Hs-578T [2]): -13.7%; inhibition of growth at 10 µM (SNB-75): 18.8%; inhibition of growth at 10 µM (COLO 205): 2.31%; inhibition of growth at 10 µM (BT-549 [3]): 1.1%; inhibition of growth at 10 µM (UACC-62): 10.8%; inhibition of growth at 10 µM (NCI-H322M): 3.42%; inhibition of growth at 10 µM [4]: -16%; inhibition of growth at 10 µM (HOP-62): 4.03% |
| c1ccc(-c2nc(N3CCOCC3)c3c4c(sc3n2)CCCCCC4)nc1 |  |  |  |  |  |  | 3.39 | 3.55 | 5.25 | 8.91 | 3.39 | 4.37 | 3.16 | 3.55 | 3.02 | 5.89 | 7.41 | 4.79 | 3.47 | 6.03 |  |
| CN1CCN(c2nc(-c3ccncc3)nc3sc4c(c23)CCCCCC4)CC1 |  |  |  |  |  |  | 2.29 | 8.13 | 8.32 | 5.37 | 11.2 | 6.31 | 8.13 | 11.5 | 6.61 | 13.5 | 4.27 | 11.7 | 3.55 | 4.79 |  |
| O=c1[nH]c(-c2ccncc2)nc2sc3c(c12)CCCCCC3 |  |  |  |  |  |  | > 100 | > 100 | > 100 | > 100 | > 100 | > 100 | > 100 | > 100 | > 100 | > 100 | > 100 | > 100 | > 100 | > 100 |  |
| NNc1nc(-c2ccccn2)nc2sc3c(c12)CCCCCC3 |  |  |  |  |  |  | 11 | 4.47 | 6.17 | 7.24 | 1.12 | 9.77 | 4.17 | 3.16 | 3.8 | 4.17 | 12.6 | 5.13 | 3.8 | 5.5 |  |
| O=c1[nH]c(-c2ccccn2)nc2sc3c(c12)CCCCCC3 |  |  |  |  |  |  | 6.46 | 0.912 | 1.1 | 8.71 | 2.34 | 5.62 | 3.98 | 2.57 | 2.45 | 1.91 | 8.71 | > 100 | 1 | 7.76 |  |
| COc1ccc(N2CCN(c3nc(-c4ccccn4)nc4sc5c(c34)CCCCCC5)CC2)cc1 |  |  |  |  |  |  | 57.5 | 4.37 | 6.31 | > 100 | 4.27 | 6.92 | 5.37 | 3.24 | 3.16 | 4.68 | 50.1 | 5.5 | 4.17 | 5.01 |  |
